# Screens as filed in PubChem.
# NF-kB expr up = activators of NF-kB expression in neurons, primary screen, cell-based, HTS; human neuronal cells, NF-kB reporter expression; stronger effect = higher value; fold change at 12.5 µM; hit rate 1.6% among 190,000; AID 1239, 2008; in the data active means fold change above about 3.3
# STAT3 inh = IL-6 driven STAT3 reporter inhibitors, primary screen, U3A cells, luciferase, luminescence, MLSCN library; IL-6 STAT3-luciferase reporter; host cell line lacks STAT1; inhibition, % at 5.5 µM; hit rate 0.89% among 190,000;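 active means inhibition above the mean inhibition across all screened compounds plus 3 SD, cut at about 44% in these data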;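 further: 0% = DMSO only wells and 100% = 100 µM nifuroxazide control wells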
# STAT1 activator = STAT1 signaling activators, primary screen, cell-based, HTS, luciferase reporter. NIH 3T3 STAT1-luciferase reporter, IFN-gamma, luminescence; 100% = IFN-gamma alone, no compound. activation (% of control), % at 5.5 µM. hit rate 2.6% among 200,000. AID 932, 2007;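 active means activation above the screen-wide mean activation plus 3 SD, cut at about 130% in these data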;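 further: raw ratio to IFN-gamma control signal so 100% means no change and 0% no light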
# APP 5'UTR act = activators of APP 5'UTR luciferase reporter, primary screen, SH-SY5Y cells | SH-SY5Y APP 5'UTR luciferase reporter, luminescence; zero percent = DMSO vehicle wells | activation, % at 2 µM | hit rate 1% among 190,000;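 active means activation above a set limit, based on mean plus 3 SD of controls, cut at about 140% in these data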
# STAT1 inh = STAT1 signaling inhibitors, primary screen, cell-based, HTS, luciferase reporter; NIH 3T3 STAT1-luciferase reporter, IFN-gamma, luminescence; hit rate 0.35% among 200,000; inhibition, % at 5.5 µM;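 active means inhibition above a set limit, the mean inhibition across all tested compounds plus 3 SD, cut at about 34% in these data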;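 further: 0% = IFN-gamma with DMSO and 100% = IFN-gamma with 300 µM nifuroxazide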
# STAT3 act = IL-6 driven STAT3 reporter potentiators, primary screen, U3A cells, luciferase, luminescence, MLSCN library. IL-6 STAT3-luciferase reporter; 100% = signal with IL-6 EC80 alone. activation (% of control), % at 5.6 µM. hit rate 0.91% among 190,000;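 active means activation above the screen-wide mean of compound activation plus 3 SD, cut at about 130% in these data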;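 further: 0% = background luminescence of wells with medium and substrate only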
#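 Test system: human U3A cells carrying STAT3-luciferase construct; control set: IL-6-only wells as 100% reference; timing: compound pre-incubation 1 h before IL-6, then 6 h stimulation at 37 °C; also added: IL-6 stimulus at 33 ng/mL final; evaluation: % activation versus median of IL-6-stimulated wells; detection: reporter luminescence signal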
# STAT1 activ conf = STAT1 signaling activators, confirmation, cell-based, HTS, luciferase reporter | activation (% of control), % at 5.7 µM | hit rate 97% among 1,200 | shares compounds with STAT1 activator | NIH 3T3 STAT1-luciferase reporter, IFN-gamma potentiation, luminescence; 100% = IFN-gamma EC80 alone, no compound | AID 1262, 2008;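 active means activation above a set limit carried over from the earlier primary STAT1 screen, cut at about 140% in these data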;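 further: simple ratio to median IFN-gamma plus DMSO wells so 0% means no light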
# NFkB act = NF-kB reporter activators, TNF-alpha stimulated, counter-screen for STAT1 activator project, cell-based, HEK293T, luciferase luminescence. hit rate 43% among 1,200. shares compounds with STAT1 activator. AID 1306, 2008. 100% = TNF-alpha with vehicle only. activation (% of control), % at 5.7 µM;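 active means activation above the mean of solvent-only control wells plus 3 SD, set per campaign, cut at about 130% in these data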;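 further: TNF-alpha given at a submaximal dose yielding about 80% of full reporter signal; values are well signal over median control so 100% means no change and 0% no light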
# STAT3 act STAT1c = STAT3 reporter activation by STAT1 hits, confirmation, counter-screen for STAT1 activator project, U3A cells, luciferase, luminescence. hit rate 46% among 1,200. IL-6; cells lack STAT1; 100 = IL-6 alone, no compound effect. shares compounds with STAT1 activator. activation (% of control), % at 5.7 µM;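 active means activation above the solvent-only control well mean plus 3 SD, set per plate batch, cut at about 110% in these data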;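 further: 0% = no luminescence and 100% = median IL-6 plus DMSO wells; higher means more STAT3 reporter activation so hits are non-selective activators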
# Active calls of the source: *; · = no result given. Hits are enriched below; roughly 4.9% of the tested compounds scored in any of these assays.
SMILES,NF-kB expr up,STAT3 inh,STAT1 activator,APP 5'UTR act,STAT1 inh,STAT3 act,STAT1 activ conf,NFkB act,STAT3 act STAT1c
COc1cccc(-c2nc3ccccc3s2)c1,7.8*,-1,156*,143*,-45,101,207*,121,118*
CC1=CC(=C2C(=O)c3ccccc3C2=O)C=C(C)N1Cc1ccco1,4.6*,14,165*,128,-71,90,178*,134*,109
Cc1ccc(-n2nc(C)cc2NC(=O)CC#N)cc1,1.2,7,93,-4,6,99,·,·,·
CC(=O)Oc1ccc(/C=N/NC(=S)Nc2ccccc2)cc1,5.3*,21,160*,50,-68,81,209*,128,94
C=CCNC(=S)NNC(=O)c1ccccc1OCC,1.2,16,96,2,2,91,·,·,·
CCOC(=O)/C(=C/C=C1\Sc2ccccc2N1CC)C(C)=O,0.5,21,104,-10,-5,83,·,·,·
Cc1ccc(-c2cc3nc(C)cc(NCc4ccco4)n3n2)cc1,4.1*,-1,151*,137*,-56,105,172*,114,109
CCOC(=O)/C(C#N)=C/c1c[nH]c2ccccc12,2.8,-34,118,14,-20,129,·,·,·
COc1ccccc1N(CCN1C(=O)c2cccc3cccc(c23)C1=O)C(=O)c1ccncc1,1.2,23,95,19,2,85,·,·,·
CCNc1nc(N)nc(-c2cc(Cl)ccc2O)n1,6.8*,29,196*,215*,-104,77,288*,145*,167*
Cc1cc2n(n1)SC(Nc1ccccc1)N2 (configuration not stated),1.2,19,105,7,-6,91,·,·,·
COc1ccccc1N(C)S(=O)(=O)c1ccc(C(=O)OCC(=O)N(C(C)C)C(C)C)cc1,1,2,100,5,0,99,·,·,·
NC(=O)c1ccccc1NC(=O)/C=C/C(=O)O,2.7,10,97,14,4,97,·,·,·
CCOc1ccc2nc(NC(=O)CS(=O)(=O)c3ccccc3)sc2c1,0.98,3,114,-27,-15,100,·,·,·
COc1ccc(CCNC2CC(=O)N(C3CCCCC3)C2=O)cc1OC (configuration not stated),1,6,93,-3,6,101,·,·,·
CCN(CC)c1ccc2cc(-c3nnc(-c4ccccc4)o3)c(=O)oc2c1,1.3,-13,155*,19,-60,112,185*,137*,126*
O=C(Nc1nc2c(s1)CCCC2)c1ccc2ncsc2c1,3,18,182*,160*,-86,86,271*,139*,111*
CCN(C(=O)COC(=O)CNC(=O)c1ccc(C)s1)c1ccccc1,1.3,2,101,0,-3,100,·,·,·
CC(=O)N1CCC(=NNC(=O)c2cccs2)CC1,1.1,-11,160*,117,-68,109,119,109,104
N=c1c2c(n(Cc3ccc([N+](=O)[O-])cc3)c3c1CCC3)CCCC2,0.74,13,96,7,4,96,·,·,·
S=C(Nc1ccccn1)c1ccccn1,20*,17,153*,71,-58,88,178*,124,112*
CSCC(=O)Nc1nc(-c2ccc3c(c2)OCCO3)cs1,4.8*,4,158*,153*,-65,104,189*,139*,114*
Cc1ccc(-c2cc(C(=O)N3CCN(C(=O)c4ccco4)CC3)no2)cc1,0.96,6,106,8,-2,97,·,·,·
O=C(Nc1ccc2c(c1)CCC2)c1ccccc1F,8.3*,27,179*,183*,-87,78,222*,123,97
O=C(Nc1ccc2c(c1)CCC2)c1cccc(F)c1,6.8*,4,162*,170*,-70,97,202*,131,102
SMILES,NF-kB expr up,STAT3 inh,STAT1 activator,APP 5'UTR act,STAT1 inh,STAT3 act,STAT1 activ conf,NFkB act,STAT3 act STAT1c
CN(C)S(=O)(=O)c1ccc2nc(NC(=O)c3cccs3)sc2c1,3.5*,-9,153*,129,-58,111,179*,115,117*
O=C(CNC(=O)c1cccs1)OCC(=O)c1ccccc1Cl,1.2,12,107,-4,-8,97,·,·,·
Cn1c(-c2cnn(-c3ccccc3)c2-n2cccc2)n[nH]c1=S,1.2,11,96,22,3,101,·,·,·
Cc1cccc(NC(=O)Nc2cc(C)cc(C)n2)c1,2.7,22,169*,173*,-74,88,193*,121,100
O=C1CC(/C=C/c2ccc(Cl)cc2)=Nc2ccccc2N1,3.6*,-8,177*,122,-83,108,198*,145*,120*
Nc1ccc(-c2nc3ccc([N+](=O)[O-])cc3[nH]2)cc1,7.1*,5,182*,72,-92,94,233*,147*,120*
Cc1ccsc1/C=N/NC(=O)c1c[nH]c2ccccc12,2.5,-22,126,70,-28,127,·,·,·
O=C(Nc1nc2ccccc2s1)c1ccc(Cl)s1,4.8*,21,156*,156*,-61,89,231*,141*,109
COC(=O)CSc1nc2ccccn2c(=O)c1C=O,1.8,5,86,18,13,105,·,·,·
O=C(O)C/C(=C\c1ccc(Cl)cc1)c1nc2ccccc2o1,0.82,11,112,2,-13,98,·,·,·
Cc1nn(Cc2cccc(C(=O)N3CCCC(C)C3)c2)c(C)c1[N+](=O)[O-] (configuration not stated),1.1,3,102,2,-3,101,·,·,·
COc1ccc(/C=C/c2nc3ccccc3n2Cc2ccccc2OC)cc1,5.6*,-11,154*,179*,-60,110,166*,122,113*
CCCn1c(NC(=O)c2ccc(Cl)c(S(=O)(=O)N3CCCC3)c2)nc2ccccc21,0.61,9,120,-14,-22,94,·,·,·
Cc1nc2c(-c3ccccc3)c(C)nn2c(N)c1-c1ccccc1,2.2,10,159*,199*,-65,94,206*,141*,110
